Assay [1] deals with Glyoxalase domain-containing protein 4 (Homo sapiens) (UniProt Q9HC38). Briefly: Binding affinity to GLOD4 in human NCI-H23 cells at 1 uM by mass spectrometry based pull down assay. It is filed as cell-based.
Assay [2] addresses Src substrate cortactin (Homo sapiens) (UniProt Q14247). Briefly: Binding affinity to CTTN in human NCI-H23 cells at 1 uM by mass spectrometry based pull down assay. The class given is cell-based.
The target in assay [3] is 5'-AMP-activated protein kinase subunit gamma-1 (Homo sapiens) (UniProt P54619). Briefly: Binding affinity to PRKAG1 in human NCI-H358 cells at 1 uM by mass spectrometry based pull down assay. The class given is cell-based.
The next assay has as its target Tensin-3 (Homo sapiens) (UniProt Q68CZ2). Briefly: Binding affinity to TNS3 in human NCI-H358 cells at 1 uM by mass spectrometry based pull down assay. It is filed as cell-based.
The target of assay [4] is Citrate synthase, mitochondrial (Homo sapiens) (UniProt O75390). Briefly: Binding affinity to CS in human NCI-H358 cells at 1 uM by mass spectrometry based pull down assay. It is filed as cell-based.
The target in assay [5] is Thymidylate kinase (Homo sapiens) (UniProt P23919). Briefly: Binding affinity to DTYMK in human NCI-H23 cells at 1 uM by mass spectrometry based pull down assay. It is filed as cell-based.
The target of assay [6] is Probable ATP-dependent RNA helicase DDX5 (Homo sapiens) (UniProt P17844). Briefly: Binding affinity to DDX5 in human NCI-H23 cells at 1 uM by mass spectrometry based pull down assay. The class given is cell-based.
For assay [7], the target named is 14-3-3 protein sigma (Homo sapiens) (UniProt P31947). The experiment in a line: Binding affinity to SFN in human NCI-H23 cells at 1 uM by mass spectrometry based pull down assay. The class given is cell-based.
For assay [8], the target named is Tight junction protein 1 (Homo sapiens) (UniProt Q07157). The experiment in a line: Binding affinity to TJP1 in human NCI-H358 cells at 1 uM by mass spectrometry based pull down assay. It is filed as cell-based.
The target of assay [9] is High mobility group protein B2 (Homo sapiens) (UniProt P26583). The experiment in a line: Binding affinity to HMGB2 in human NCI-H358 cells at 1 uM by mass spectrometry based pull down assay. It is filed as cell-based.
Assay [10] deals with Translation initiation factor eIF2B subunit gamma (Homo sapiens) (UniProt Q9NR50). Briefly: Binding affinity to EIF2B3 in human NCI-H23 cells at 1 uM by mass spectrometry based pull down assay. The class given is cell-based.
In assay [11] the target is DnaJ homolog subfamily B member 6 (Homo sapiens) (UniProt O75190). The experiment in a line: Binding affinity to DNAJB6 in human NCI-H358 cells at 1 uM by mass spectrometry based pull down assay. It is filed as cell-based.
For the next assay, the target named is Caprin-1 (Homo sapiens) (UniProt Q14444). Briefly: Binding affinity to CAPRIN1 in human NCI-H358 cells at 1 uM by mass spectrometry based pull down assay. It is filed as cell-based.
In assay [12] the target is N-acetyl-D-glucosamine kinase (Homo sapiens) (UniProt Q9UJ70). The experiment in a line: Binding affinity to NAGK in human NCI-H358 cells at 1 uM by mass spectrometry based pull down assay. It is filed as cell-based.
Assay [13] concerns the target TGF-beta-activated kinase 1 and MAP3K7-binding protein 1 (Homo sapiens) (UniProt Q15750). The experiment in a line: Binding affinity to TAB1 in human NCI-H23 cells at 1 uM by mass spectrometry based pull down assay. It is filed as cell-based.
The target in another assay is Plectin (Homo sapiens) (UniProt Q15149). The experiment in a line: Binding affinity to PLEC in human NCI-H358 cells at 1 uM by mass spectrometry based pull down assay. The class given is cell-based.
In assay [14] the target is Cytosolic iron-sulfur assembly component 2A (Homo sapiens) (UniProt Q9H5X1). Briefly: Binding affinity to FAM96A in human NCI-H23 cells at 1 uM by mass spectrometry based pull down assay. The class given is cell-based.
Assay [15] addresses T1, 80S Ribosome (Homo sapiens) (UniProt P08865+P42677+P62753+P15880+P23396+P61247+P62701+P22090+P46782+P62081+P62241+P46781+P46783+P62280+P25398+P62277+P62263+P62841+P62244+P62249+P08708+P62269+P39019+P60866+P63220+P62266+P62847+P62851+P62854+P62979+P62857+P62273+P62861+P39023+P36578+P46777+Q02878+P18124+P62424+P62917+P32969+P27635+P62906+P62913+P30050+P26373+P40429+P50914+P61313+P18621+Q07020+Q02543+P84098+P46778+P35268+P62829+P62750+P83731+P61254+P61353+P46776+P46779+P47914+P62888+P62899+P62910+P49207+P42766+P18077+Q9Y3U8+P83881+P61927+P61513+P63173+P62891+P62945+P05388+P05386). Briefly: Binding affinity to RPL31 in human NCI-H358 cells at 1 uM by mass spectrometry based pull down assay. It is filed as cell-based.

Assay [16] has as its target T1, 80S Ribosome (Homo sapiens). Briefly: Binding affinity to RPL5 in human NCI-H358 cells at 1 uM by mass spectrometry based pull down assay. It is filed as cell-based.
Assay [17] has the same target. Briefly: Binding affinity to RPS7 in human NCI-H23 cells at 1 uM by mass spectrometry based pull down assay. The class given is cell-based.
The target of assay [18] is Clathrin heavy chain 1 (Homo sapiens) (UniProt Q00610). Briefly: Binding affinity to CLTC in human NCI-H23 cells at 1 uM by mass spectrometry based pull down assay. The class given is cell-based.
Assay [19] deals with Ribosomal protein S6 kinase alpha-3 (Homo sapiens) (UniProt P51812). Briefly: Binding affinity to RPS6KA3 in human NCI-H358 cells at 1 uM by mass spectrometry based pull down assay. It is filed as cell-based.
Assay [20] deals with T1, 80S Ribosome (Homo sapiens). Briefly: Binding affinity to RPLP1 in human NCI-H23 cells at 1 uM by mass spectrometry based pull down assay. It is filed as cell-based.
Assay [21] deals with Dual specificity mitogen-activated protein kinase kinase 2 (Homo sapiens) (UniProt P36507). Briefly: Inhibition of full length human MEK2 (1 to 400 residues) expressed in mammalian expression system assessed as enzyme activity at 10 uM by KINOMEScan assay relative to control. More on the design: scale not given: the % may be the effect or the level left. The method, boiled down: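 In vitro ATP-site competition binding assay (KinomeScan) across a panel of 456 kinases. Compound was tested at 1 and 10 μM. The read-out is the binding inhibition score relative to control.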

In assay [22] the target is Phosphatidylinositol 4-phosphate 3-kinase C2 domain-containing subunit beta (Homo sapiens) (UniProt O00750). The experiment in a line: Inhibition of PIK3C2B in human SKCO1 cells at 1 uM after 4 hrs using biotin labeled VIFKCGDDLRQDMLTLQMIR probe by mass-spectrometric analysis relative to control. It is filed as cell-based.
Assay [23] has as its target Tyrosine-protein kinase receptor UFO (Homo sapiens) (UniProt P30530). The experiment in a line: Inhibition of AXL in human SKCO1 cells at 1 uM after 4 hrs using biotin labeled NCMLNENMSVCVADFGLSKK probe by mass-spectrometric analysis relative to control. The class given is cell-based.
The target in assay [24] is Inhibitor of nuclear factor kappa-B kinase subunit epsilon (Homo sapiens) (UniProt Q14164). The experiment in a line: Inhibition of IKKe in human SKCO1 cells at 1 uM after 4 hrs using biotin labeled DIKPGNIMR probe by mass-spectrometric analysis relative to control. It is filed as cell-based.

SMILES strings stand for the structures. Calls of active or inactive are those of the source. The rule behind the calls is not given here.

Glyoxalase domain-containing protein 4 (Homo sapiens), sequence (Q9HC38 whole entry, the tested form may be a part): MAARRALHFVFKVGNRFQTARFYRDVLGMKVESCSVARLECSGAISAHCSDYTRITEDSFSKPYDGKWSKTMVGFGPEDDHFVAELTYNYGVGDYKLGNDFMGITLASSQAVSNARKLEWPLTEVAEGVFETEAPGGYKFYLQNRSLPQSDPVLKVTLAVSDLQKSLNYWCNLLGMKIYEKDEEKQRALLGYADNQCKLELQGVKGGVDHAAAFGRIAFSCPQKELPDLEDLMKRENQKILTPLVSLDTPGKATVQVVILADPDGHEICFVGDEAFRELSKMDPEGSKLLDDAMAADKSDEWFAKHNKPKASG
Phosphatidylinositol 4-phosphate 3-kinase C2 domain-containing subunit beta (Homo sapiens), sequence (O00750 whole entry, the tested form may be a part): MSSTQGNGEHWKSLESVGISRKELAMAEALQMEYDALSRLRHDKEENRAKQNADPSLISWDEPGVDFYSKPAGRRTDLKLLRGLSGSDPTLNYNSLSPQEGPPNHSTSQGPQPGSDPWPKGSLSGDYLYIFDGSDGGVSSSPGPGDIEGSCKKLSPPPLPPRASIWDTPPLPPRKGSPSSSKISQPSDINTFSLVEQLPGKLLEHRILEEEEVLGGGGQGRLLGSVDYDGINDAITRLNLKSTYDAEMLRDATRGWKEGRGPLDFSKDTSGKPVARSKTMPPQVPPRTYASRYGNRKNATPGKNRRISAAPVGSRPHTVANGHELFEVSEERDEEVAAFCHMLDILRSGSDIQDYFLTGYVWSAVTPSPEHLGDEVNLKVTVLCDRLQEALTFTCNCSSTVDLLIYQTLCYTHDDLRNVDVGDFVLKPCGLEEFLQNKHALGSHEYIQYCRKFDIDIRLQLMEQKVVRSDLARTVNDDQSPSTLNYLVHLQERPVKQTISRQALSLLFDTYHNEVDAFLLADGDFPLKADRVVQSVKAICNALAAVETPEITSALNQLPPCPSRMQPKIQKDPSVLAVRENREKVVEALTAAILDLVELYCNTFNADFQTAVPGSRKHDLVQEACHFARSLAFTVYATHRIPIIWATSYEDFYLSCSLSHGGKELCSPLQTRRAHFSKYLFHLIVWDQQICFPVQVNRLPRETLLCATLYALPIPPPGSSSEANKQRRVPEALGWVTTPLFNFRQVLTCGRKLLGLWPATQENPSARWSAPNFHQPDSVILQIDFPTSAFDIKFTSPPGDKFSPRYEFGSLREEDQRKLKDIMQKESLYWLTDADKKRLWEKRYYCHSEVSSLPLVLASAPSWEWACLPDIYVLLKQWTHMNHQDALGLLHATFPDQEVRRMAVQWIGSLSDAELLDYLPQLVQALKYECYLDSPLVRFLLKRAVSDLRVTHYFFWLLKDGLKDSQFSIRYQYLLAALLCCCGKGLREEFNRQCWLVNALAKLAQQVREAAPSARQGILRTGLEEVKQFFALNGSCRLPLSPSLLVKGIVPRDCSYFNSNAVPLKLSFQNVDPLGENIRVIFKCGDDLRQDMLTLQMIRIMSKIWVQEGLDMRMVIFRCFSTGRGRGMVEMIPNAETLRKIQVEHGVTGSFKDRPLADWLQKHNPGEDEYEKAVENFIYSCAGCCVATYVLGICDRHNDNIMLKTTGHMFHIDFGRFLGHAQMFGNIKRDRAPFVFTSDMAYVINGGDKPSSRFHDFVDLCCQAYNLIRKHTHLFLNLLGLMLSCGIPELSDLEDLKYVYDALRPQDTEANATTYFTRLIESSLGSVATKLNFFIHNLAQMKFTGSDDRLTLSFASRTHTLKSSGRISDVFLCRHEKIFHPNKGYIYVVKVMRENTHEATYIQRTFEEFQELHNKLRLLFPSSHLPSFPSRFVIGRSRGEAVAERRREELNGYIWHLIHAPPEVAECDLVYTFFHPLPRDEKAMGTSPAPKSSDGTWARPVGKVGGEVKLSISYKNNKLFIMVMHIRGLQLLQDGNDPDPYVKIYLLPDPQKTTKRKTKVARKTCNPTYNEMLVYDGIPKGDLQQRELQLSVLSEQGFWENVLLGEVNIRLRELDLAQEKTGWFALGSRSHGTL
5'-AMP-activated protein kinase subunit gamma-1 (Homo sapiens), sequence (P54619 whole entry): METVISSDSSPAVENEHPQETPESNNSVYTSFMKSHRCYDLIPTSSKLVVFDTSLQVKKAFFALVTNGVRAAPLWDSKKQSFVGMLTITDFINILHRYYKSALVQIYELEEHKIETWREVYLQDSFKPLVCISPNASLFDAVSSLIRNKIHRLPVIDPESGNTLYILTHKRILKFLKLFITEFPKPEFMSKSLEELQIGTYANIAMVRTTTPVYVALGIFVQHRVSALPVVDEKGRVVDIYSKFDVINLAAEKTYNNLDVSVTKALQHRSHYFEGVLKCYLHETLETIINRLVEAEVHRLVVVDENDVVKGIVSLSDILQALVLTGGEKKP
14-3-3 protein sigma (Homo sapiens), sequence (P31947 whole entry): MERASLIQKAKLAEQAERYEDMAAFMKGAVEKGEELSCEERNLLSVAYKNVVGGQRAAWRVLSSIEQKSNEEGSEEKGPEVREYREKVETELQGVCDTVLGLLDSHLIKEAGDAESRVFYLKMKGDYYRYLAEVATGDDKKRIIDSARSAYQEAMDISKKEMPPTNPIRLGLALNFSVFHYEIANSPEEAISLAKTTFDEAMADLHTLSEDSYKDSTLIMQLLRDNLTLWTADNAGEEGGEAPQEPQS
Caprin-1 (Homo sapiens), sequence (Q14444 whole entry): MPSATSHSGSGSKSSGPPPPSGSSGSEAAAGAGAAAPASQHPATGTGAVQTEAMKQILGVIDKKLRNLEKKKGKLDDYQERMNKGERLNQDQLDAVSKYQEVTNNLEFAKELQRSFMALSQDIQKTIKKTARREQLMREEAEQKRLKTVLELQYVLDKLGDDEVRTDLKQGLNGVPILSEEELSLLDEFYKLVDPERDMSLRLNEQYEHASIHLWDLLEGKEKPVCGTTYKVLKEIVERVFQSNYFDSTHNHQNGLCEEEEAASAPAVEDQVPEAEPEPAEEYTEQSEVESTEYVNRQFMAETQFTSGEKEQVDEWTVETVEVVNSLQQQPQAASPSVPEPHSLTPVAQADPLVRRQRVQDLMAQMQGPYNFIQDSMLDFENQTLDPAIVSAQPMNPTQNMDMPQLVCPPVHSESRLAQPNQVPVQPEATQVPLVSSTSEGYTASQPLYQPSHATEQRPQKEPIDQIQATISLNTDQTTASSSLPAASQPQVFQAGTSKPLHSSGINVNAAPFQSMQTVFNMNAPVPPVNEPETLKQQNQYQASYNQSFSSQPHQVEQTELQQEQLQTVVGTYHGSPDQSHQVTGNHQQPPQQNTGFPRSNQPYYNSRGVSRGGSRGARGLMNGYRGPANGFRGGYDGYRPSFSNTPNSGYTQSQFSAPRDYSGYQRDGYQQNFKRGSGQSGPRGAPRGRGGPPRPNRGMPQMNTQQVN
Src substrate cortactin (Homo sapiens), sequence (Q14247 whole entry): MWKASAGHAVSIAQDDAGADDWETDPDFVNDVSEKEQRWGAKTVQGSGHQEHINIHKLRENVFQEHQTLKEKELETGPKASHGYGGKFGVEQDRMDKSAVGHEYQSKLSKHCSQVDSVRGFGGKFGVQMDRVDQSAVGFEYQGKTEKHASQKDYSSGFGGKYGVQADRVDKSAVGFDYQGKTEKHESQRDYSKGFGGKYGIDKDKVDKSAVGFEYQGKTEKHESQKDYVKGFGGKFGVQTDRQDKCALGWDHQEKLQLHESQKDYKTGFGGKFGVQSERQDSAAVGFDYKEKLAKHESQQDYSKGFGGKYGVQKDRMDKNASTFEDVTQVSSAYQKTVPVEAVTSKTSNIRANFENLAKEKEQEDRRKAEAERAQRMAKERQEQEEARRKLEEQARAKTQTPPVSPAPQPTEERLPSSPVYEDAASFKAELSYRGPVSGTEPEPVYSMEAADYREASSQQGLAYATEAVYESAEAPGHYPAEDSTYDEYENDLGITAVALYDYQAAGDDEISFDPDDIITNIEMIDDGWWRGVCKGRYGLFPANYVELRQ
N-acetyl-D-glucosamine kinase (Homo sapiens), sequence (Q9UJ70 whole entry): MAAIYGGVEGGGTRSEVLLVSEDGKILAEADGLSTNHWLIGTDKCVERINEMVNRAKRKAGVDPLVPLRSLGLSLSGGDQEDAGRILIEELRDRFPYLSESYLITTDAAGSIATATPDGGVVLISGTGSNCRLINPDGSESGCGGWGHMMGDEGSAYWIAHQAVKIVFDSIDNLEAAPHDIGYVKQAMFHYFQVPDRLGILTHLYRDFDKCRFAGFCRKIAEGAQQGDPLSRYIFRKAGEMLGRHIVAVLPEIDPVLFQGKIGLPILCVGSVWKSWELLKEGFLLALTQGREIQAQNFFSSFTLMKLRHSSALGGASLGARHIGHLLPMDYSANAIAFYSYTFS
Citrate synthase, mitochondrial (Homo sapiens), sequence (O75390 whole entry): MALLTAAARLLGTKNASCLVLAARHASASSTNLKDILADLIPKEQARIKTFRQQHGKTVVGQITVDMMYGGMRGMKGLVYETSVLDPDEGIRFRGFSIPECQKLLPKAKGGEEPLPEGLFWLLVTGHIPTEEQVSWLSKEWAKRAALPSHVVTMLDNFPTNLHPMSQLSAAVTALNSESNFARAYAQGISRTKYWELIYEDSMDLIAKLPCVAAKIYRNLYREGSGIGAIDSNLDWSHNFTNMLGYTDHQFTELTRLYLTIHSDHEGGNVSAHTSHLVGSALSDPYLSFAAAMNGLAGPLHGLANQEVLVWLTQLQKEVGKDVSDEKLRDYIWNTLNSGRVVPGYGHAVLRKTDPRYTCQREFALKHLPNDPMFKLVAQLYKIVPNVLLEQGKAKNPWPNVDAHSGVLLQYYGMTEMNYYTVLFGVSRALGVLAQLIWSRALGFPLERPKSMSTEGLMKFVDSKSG
DnaJ homolog subfamily B member 6 (Homo sapiens), sequence (O75190 whole entry): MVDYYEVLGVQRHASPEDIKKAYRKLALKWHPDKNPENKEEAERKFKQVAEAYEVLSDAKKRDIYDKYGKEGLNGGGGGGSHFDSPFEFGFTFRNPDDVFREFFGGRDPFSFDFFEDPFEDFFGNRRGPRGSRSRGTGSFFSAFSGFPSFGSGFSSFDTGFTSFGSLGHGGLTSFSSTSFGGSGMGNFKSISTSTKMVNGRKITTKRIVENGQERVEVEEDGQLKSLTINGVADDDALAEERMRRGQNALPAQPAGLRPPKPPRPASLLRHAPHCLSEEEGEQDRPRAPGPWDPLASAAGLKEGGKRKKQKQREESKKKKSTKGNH

Take `C=CC(=O)Nc1ccccc1Nc1nc(Nc2ccc(N3CCN(CCOCCOCCOCCNC(=O)CCCC[C@@H]4SC[C@@H]5NC(=O)N[C@@H]54)CC3)cc2)ncc1Cl`: the result (in assay [1]; in assay [2]; in assay [3]; on Tensin-3 (Homo sapiens); in assay [4]; in [5]) was Active. Further, the outcome in assay [6], in assay [7], in assay [8], in assay [9], in assay [10] and in assay [11] was Active. The result (at Caprin-1 (Homo sapiens); in assay [12]; in assay [13]; on Plectin (Homo sapiens); in assay [14]; in assay [15]) was Active. Besides, the outcome in assay [16], in assay [17], in assay [18], in assay [19] and in [20] was Active.
A word on the inhibition: it is how much of the control response was suppressed. For `COc1cc(O)c2c(c1)/C=C/C[C@H](O)[C@H](O)C(=O)/C=C\C[C@H](C)OC2=O`, in [21], the Activity turned out to be 0.05%. The compound further gave an inhibition in assay [22] of 8.3%.
As for `C=CC(=O)Nc1ccccc1Nc1nc(Nc2ccc(N3CCN(C)CC3)cc2)ncc1Cl`, the inhibition in [23] is 27.2%; in [24] it was 59.3%.
